These results are taken from PMC6441337 (Journal of controlled release : official journal of the …, 2018).

One series has as its system Caco-2 monolayers. Put plainly: Caco-2 permeability assay. In kind it is in vitro ADME, Human. The method in brief:
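Caco-2 cells grown in EMEM with 20% FBS and 1% PenStrep, then seeded on inserts for ~20 days to form confluent monolayers. Free test compound or its cyclodextrin complexes added apically; transport followed over 2 h, plus basolateral-to-apical for efflux. Controls: ranitidine (low), warfarin (high), talinolol (P-gp). Papp = (dQ/dt)/(C0×A); efflux ratio = Papp(B→A)/Papp(A→B). Integrity by TEER with lucifer yellow transport.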
(In general: Caco-2 cells form a polarised layer with tight junctions and transporters.)

The next series deals with intestinal mucosa. Put plainly: Intestinal toxicity by histopathological scoring. Conditions: mice, oral, 10 mg/kg/d over 7 days. The class given is in vivo. In a few lines: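 Mice given free test compound or cyclodextrin complexes orally at 10 mg/kg/d for 7 days; PBS group included. Intestine fixed in 10% formalin for 24 h, paraffin-embedded, sectioned at 5 μm and H&E stained. Duodenum examined at 20×. Mucosal damage graded: grade 0, normal villi; grade 1, subepithelial Gruenhagen's space at villus tips; higher grades follow.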

In the next series the test system is advanced LUAD tumors. Conditions: cited from earlier work.
For series [1] the following is noted: cited from earlier work.
The subject of another series is intestine. Conditions: mouse, in vivo, 10 mg/kg; cited from earlier work.

The structures appear in SMILES notation.

With `Cc1cc(-c2ncc(CC(=O)Nc3ccc(-c4cnccn4)cn3)cc2C)ccn1` [LGK974], the “permeability across Caco-2 monolayers” value in the series with Caco-2 monolayers (A → B and B → A, 2 h) is given as “high permeability”. Besides, in the series on Caco-2 monolayers (Caco-2 monolayers, 2 h treatment), the “transepithelial electrical resistance (TEER) after treatment” value is “did not decrease significantly”. For the same compound, the “intestinal mucosal damage (histopathological scoring)” value in the series with intestinal mucosa is “Intestinal mucosal damage was observed”. In addition, the “effect in mice with advanced LUAD tumors” value in the series on advanced LUAD tumors was “suppressed Wnt target genes, inhibited tumor growth and proliferation, and extended survival”. Further, the “solubility in aqueous environments” value in series [1] is given as “poorly soluble”. Also, the “intestinal toxicity on oral administration” value in the series on intestine was “induces intestinal toxicity”.
